Measurements as given in ChEMBL document CHEMBL4385646, “Structural development of 1H-pyrazolo-[3,4-b]pyridine-4-carboxylic acid derivatives as human peroxisome proliferator-activated receptor alpha (PPARα)-selective agonists” (Bioorg Med Chem Lett, 2019).
pEC50: −log10 of the molar value. The source made the active and inactive calls. No cut-off for these calls is given here.

Columns and labels:
[1] = target: T1, Peroxisome proliferator-activated receptor alpha (Homo sapiens) (UniProt Q07869); test: Transactivation of human GAL4-fused PPARalpha LBD expressed in human HepG2 cells at 1 uM after 24 hrs by dual renilla-luciferase reporter gene assay relative to fenofibrate; type: cell-based
T1 sequence (whole entry): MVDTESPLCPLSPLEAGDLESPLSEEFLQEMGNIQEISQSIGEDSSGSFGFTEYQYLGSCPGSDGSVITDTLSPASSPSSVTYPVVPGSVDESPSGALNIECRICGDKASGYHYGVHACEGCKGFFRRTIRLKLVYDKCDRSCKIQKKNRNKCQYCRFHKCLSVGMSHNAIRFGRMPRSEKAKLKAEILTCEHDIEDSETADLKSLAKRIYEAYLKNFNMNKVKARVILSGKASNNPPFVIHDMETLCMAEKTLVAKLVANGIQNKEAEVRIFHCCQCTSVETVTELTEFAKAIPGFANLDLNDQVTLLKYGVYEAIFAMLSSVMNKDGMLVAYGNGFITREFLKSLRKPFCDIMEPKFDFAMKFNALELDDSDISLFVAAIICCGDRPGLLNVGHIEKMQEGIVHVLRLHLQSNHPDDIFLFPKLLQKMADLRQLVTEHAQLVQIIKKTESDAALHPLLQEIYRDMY
Method in brief: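 HepG2 cells cotransfected with 4xUAS-tk-luc and pBIND-hPPARα. Cells treated 24 h with compound at 1 μM final; fenofibrate 10 μM served as reference and 0.1% DMSO as vehicle. Read-out by reporter gene luciferase assay.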

[2] = target: T2, Peroxisome proliferator-activated receptor alpha (Homo sapiens, UniProt Q07869); test: Transactivation of human GAL4-fused PPARalpha LBD expressed in human HepG2 cells after 24 hrs by renilla luciferase reporter gene assay; type: cell-based
T2 sequence (Q07869 whole entry): T1 sequence (whole entry)

[3] = Metabolic stability in human liver microsomes assessed as parent compound remaining at 0.5 uM after 60 mins in presence of NADPH by LC/MS/MS analysis; type: ADME, Microsome; details: microsomes, 1 h, 0.5 µM
Method in brief: (§1)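 Compound at 0.5 μM incubated with liver microsomes at 37°C for 1 h; result given as percent remaining. Final DMSO 0.2%.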

[4] = Protein binding in human plasma at 20 uM after 5 hrs by LC/MS/MS analysis; type: ADME, cell-free; details: 5 h, 20 µM
Method in brief: (§2)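 Compound at 20 μM incubated with plasma at 37°C for 5 h; percent bound to protein determined. Final DMSO 0.2%.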

[5] = Apparent permeability from apical to basolateral side in human Caco2 cells at 25 uM measured up to 2 hrs by LC/MS/MS analysis; type: ADME, cell-based; details: Caco-2
Method in brief: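 Caco-2 monolayers; permeability measured apical-to-basolateral (A–B) at 25 μM compound, reported as ×10⁻⁶ cm/s.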

[6] = Solubility of the compound in pH 7.4 PBS at 100 uM incubated for 10 mins under shaking condition by HPLC analysis; type: physicochemical
Method in brief: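 Aqueous solubility determined in PBS, pH 7.4; reported in μM.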

[7] = Protein binding in rat plasma at 20 uM after 5 hrs by LC/MS/MS analysis; type: ADME, cell-free; details: 5 h, 20 µM; method in brief: as §2
[8] = Metabolic stability in rat liver microsomes assessed as parent compound remaining at 0.5 uM after 60 mins in presence of NADPH by LC/MS/MS analysis; type: ADME, Microsome; details: microsomes, 1 h, 0.5 µM; method in brief: as §1
[9] = target: T1, Peroxisome proliferator-activated receptor alpha (Homo sapiens); test: Transactivation of human […] PPARalpha LBD expressed in human HepG2 cells at 1 uM by renilla luciferase reporter gene assay relative to control; type: cell-based
[10] = target: Peroxisome proliferator-activated receptor alpha (Homo sapiens) (UniProt Q07869); test: Displacement of fluormone pan-PPAR green from GST-tagged human PPARalpha ligand binding domain after 3 hrs by TR-FRET assay

| Structure (SMILES) | activation relative to fenofibrate [1] | pEC50 [2] | other results |
| --- | --- | --- | --- |
| CC(C)(Sc1ccc(CCN(CCCCC2CCCCC2)C(=O)NC2CCCCC2)cc1)C(=O)O | 200 |  |  |
| CCC(CC)c1nn(-c2ccc(F)cc2)c2nc(C)cc(C(=O)O)c12 | 205 | 5.84 |  |
| CCC(Cc1cc(C)nc2c1c(C(C)C)nn2-c1ccc(F)cc1)C(=O)O (stereo not drawn) | 1.53 |  |  |
| Cc1cc(C(=O)O)c2c(C)nn(-c3ccccc3)c2n1 | 13.6 |  |  |
| Cc1cc(C(=O)O)c2c(C(C)C)nn(-c3cccc(Cl)c3)c2n1 | 96.7 |  |  |
| CC(C)c1nn(-c2ccc(Cl)cc2)c2nc(-c3ccccc3)cc(C(=O)O)c12 | 243 | 5.74 |  |
| Cc1cc(C(=O)[O-])c2c(C(C)C)nn(-c3ccc(Cl)cc3)c2n1.[Na+] |  |  | Stability [3]: 91%; PPB [4]: 99.7%; Papp A→B at 2 h, 25 µM [5]: 22.5 ×10⁻⁶ cm/s; solubility at 10 min, 100 µM [6]: > 95 µM; PPB [7]: 98.9%; Stability [8]: 92% |
| Cc1cc(C(=O)O)c2c(C(C)C)nn(-c3ccc(I)cc3)c2n1 | 111 | 5.62 |  |
| Cc1cc(C(=O)O)c2c(C(C)C)nn(-c3cccc(OCc4ccccc4)c3)c2n1 | 47.4 |  |  |
| CC(C)c1nn(-c2ccc(F)cc2)c2ncc(C(=O)O)c(Cl)c12 | 6.21 |  |  |
| Cc1cc(C(=O)O)c2c(C(C)(C)C)nn(-c3cccc(Cl)c3)c2n1 | 5.75 |  |  |
| CC(C)c1nn(-c2ccc(F)cc2)c2nc(C3CC3)cc(C(=O)O)c12 |  |  | fold change (FC) [9]: 151 |
| Cc1cc(C(=O)O)c2c(C(C)C)nn(-c3ccc(F)cc3)c2n1 | 79.2 | 5.69 |  |
| Cc1cc(C(=O)O)c2c(C(C)C)nn(-c3ccc(C(F)(F)F)cc3)c2n1 | 26 |  |  |
| CCc1cc(C(=O)O)c2c(C(C)C)nn(-c3ccc(Cl)cn3)c2n1 | 16.2 |  |  |
| Cc1cc(C(=O)O)c2c(C(C)C)nn(-c3ccc(Br)cc3)c2n1 | 85.2 | < 5.40 |  |
| Cc1cc(C(=O)O)c2c(C(C)C)nn(-c3ccc(Cl)c(Cl)c3)c2n1 | 51 |  |  |

The next lines start with results.

| activation relative to fenofibrate [1] | pEC50 [2] | Structure (SMILES) | other results |
| --- | --- | --- | --- |
| 78.2 |  | CCc1cc(C(=O)O)c2c(C3CCCC3)nn(-c3ccc(Cl)cc3)c2n1 |  |
| 24.6 |  | Cc1cc(C(=O)O)c2c(C3CC3)nn(-c3ccc(Cl)cc3)c2n1 |  |
| 111 | 5.75 | CCc1cc(C(=O)O)c2c(C(C)C)nn(-c3ccc(I)cc3)c2n1 |  |
| 176 | 6.17 | CCC(C)c1nn(-c2ccc(Cl)cc2)c2nc(C)cc(C(=O)O)c12 (stereo not drawn) |  |
| 224 | 6.34 | CCC(C)c1nn(-c2ccc(Cl)cc2)c2nc(C3CC3)cc(C(=O)O)c12 (stereo not drawn) |  |
| 251 | 5.91 | CCc1cc(C(=O)O)c2c(C(C)C)nn(-c3ccc(Br)cc3)c2n1 |  |
| 163 | < 5.87 | CC(C)c1nn(-c2cccc(Cl)c2)c2nc(C3CC3)cc(C(=O)O)c12 |  |
| 213 | 5.91 | CCc1cc(C(=O)O)c2c(C(CC)CC)nn(-c3ccc(Cl)cc3)c2n1 |  |
| 64.8 |  | Cc1cc(C(=O)O)c2c(C3CCCC3)nn(-c3ccc(Cl)cc3)c2n1 |  |
| 76.8 |  | O=C(O)c1cc(C2CC2)nc2c1c(C1CCCC1)nn2-c1ccc(Cl)cc1 |  |
| 114 | < 5.56 | CC(C)c1nn(-c2ccc(Cl)cc2)c2nc(C3CC3)cc(C(=O)O)c12 |  |
| 250 | 5.82 | CCc1cc(C(=O)O)c2c(C(CC)CC)nn(-c3ccc(F)cc3)c2n1 |  |
| 199 | 5.70 | CC(C)c1nn(-c2ccc(Br)cc2)c2nc(C3CC3)cc(C(=O)O)c12 |  |
| 88.3 |  | O=C(O)c1cc(C2CC2)nc2c1c(C1CCC1)nn2-c1ccc(Cl)cc1 |  |
| 183 | < 5.45 | CCC(CC)c1nn(-c2ccc(Cl)cc2)c2nc(C)cc(C(=O)O)c12 |  |
| 2.26 |  | Cc1cc(C(=O)O)c2c(C(C)(C)C)nn(-c3ccc(Cl)cc3)c2n1 | inhibition [10]: inactive |
| 196 | 5.86 | CCc1cc(C(=O)O)c2c(C(C)C)nn(-c3ccc(Cl)cc3)c2n1 |  |
| 192 | < 5.64 | CCc1cc(C(=O)O)c2c(C(C)C)nn(-c3cccc(Cl)c3)c2n1 |  |
